Source: ChEMBL document CHEMBL1153436, “2-Pyridyl P1'-substituted symmetry-based human immunodeficiency virus protease inhibitors (A-792611 and A-790742) with potential for convenient dosing and reduced side effects” (J Med Chem, 2009)

Key:
Rattus norvegicus [1] = assay: Toxicity in Gunn rat assessed as unconjugated-bilirubin level at 100 mg/kg coadministered with ritonavir measured on day 1; assay type: organism-based; design: dose 100 mg/kg; details: in vivo
Outline: (§1)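 Gunn rats (n = 8-10 per arm) dosed orally with compound in 5% ethanol/95% propylene glycol with p-toluenesulfonic acid, together with 50 mg/kg RTV. Plasma was sampled 4 h after the first and second doses. Drug was measured by HPLC and bilirubin […]. Change in bilirubin (mg/dL) reported as mean with SD.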

Rattus norvegicus [2] = assay: Toxicity in Gunn rat assessed as unconjugated-bilirubin level at 100 mg/kg coadministered with ritonavir measured on day 2; assay type: organism-based; design: dose 100 mg/kg; details: in vivo; outline: as §1
Serum [3] = assay: Drug level in Gunn rat serum at 100 mg/kg coadministered with ritonavir measured on day 1; assay type: ADME, organism-based; design: dose 100 mg/kg; details: in vivo; outline: as §1
Serum [4] = assay: Drug level in Gunn rat serum at 100 mg/kg coadministered with ritonavir measured on day 2; assay type: ADME, organism-based; design: dose 100 mg/kg; details: in vivo; outline: as §1
[5] = system: Human immunodeficiency virus 1; assay: Antiviral activity against wild-type HIV1 pNL4-3 infected in human MT4 cells after 5 days by MTT assay; assay type: functional, organism-based; details: Human immunodeficiency virus 1, MT4, 120 h
[6] = system: Human immunodeficiency virus 1; assay: Antiviral activity against wild-type HIV1 pNL4-3 infected in human MT4 cells after 5 days by MTT assay in presence of 50% human serum; assay type: functional, organism-based; details: Human immunodeficiency virus 1, MT4, 120 h
[7] = system: Human immunodeficiency virus 1; assay: Antiviral activity against HIV1 bearing protease gene with A17 mutation infected in human MT4 cells after 5 days by MTT assay; assay type: functional, organism-based; details: Human immunodeficiency virus 1, MT4, 120 h
Outline: (§2)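 HIV-1 A17 mutant clone carrying protease mutations L10F, V32I, M46I, I47V, Q58E and I84V, generated by in vitro serial passage under LPV/RTV. EC50 was determined in MT-4 cells. Wild-type reference strain was HIV-1 pNL4-3.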

[8] = system: Human immunodeficiency virus 1; assay: Fold resistance, ratio of EC50 for HIV1 bearing protease gene with A17 mutation to EC50 for wild-type HIV1 pNL4-3; assay type: functional; outline: as §2
Rattus norvegicus [9] = assay: Toxicity in po dosed Gunn rat assessed as hyperbilirubinemia; assay type: organism-based; details: in vivo; outline: as §1
[10] = AUC in dog at 5 mg/kg, po; assay type: ADME, organism-based, Canis lupus familiaris; design: dose 5 mg/kg, route oral; details: plasma
Outline: (§3)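 Male and female beagle dogs (n = 3) given oral gavage doses formulated as 5 mg/mL solutions in 5% dextrose with 20% ethanol, 30% propylene glycol and methanesulfonic acid, alone or with RTV (2.5 or 5 mg/kg). Plasma was taken at 12 time points over 12 h, extracted with ethyl acetate/hexane and analysed by reversed-phase HPLC with internal standard. AUC in µg·h/mL; Cmax and C12h in µg/mL.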

[11] = AUC in dog at 2.5 mg/kg; assay type: ADME, organism-based, Canis lupus familiaris; design: dose 2.5 mg/kg; details: plasma; outline: as §3

Row | AUC [10] | AUC [11] | SMILES | Activity (Rattus norvegicus [1]) | Activity (Rattus norvegicus [2]) | Drug uptake (Serum [3]) | Drug uptake (Serum [4]) | EC50 [5] | EC50 [6] | EC50 [7] | Ratio EC50 [8] | Activity (Rattus norvegicus [9])
1 |  |  | COC(=O)N[C@H](C(=O)NN(Cc1ccc(-c2ccccn2)cc1)C[C@H](O)[C@H](Cc1ccccc1)NC(=O)[C@@H](N1CCN(Cc2cccc(C)n2)C1=O)C(C)(C)C)C(C)(C)C | 0.536 mg/dL | 0.685 mg/dL | 8.87 µg/mL | 8.88 µg/mL | 2 nM | 30 nM | 17 nM | 9 | Toxic
2 | 8800 ng·h/mL | 1560 ng·h/mL | CC(C)c1nc(CN(C)C(=O)N[C@H](C(=O)N[C@@H](Cc2ccccc2)C[C@H](O)[C@H](Cc2ccccc2)NC(=O)OCc2cncs2)C(C)C)cs1 [RITONAVIR] |  |  |  |  |  |  |  |  | 
